ChEMBL document CHEMBL4118021, “Studies of TAK1-centered polypharmacology with novel covalent TAK1 inhibitors” (Bioorg Med Chem, 2017)
One block for each compound: values may come before it. Activity calls are given as the source filed them. The rule behind the calls is not given here.

Experiments:
[1] = biological target: T1, Dual specificity mitogen-activated protein kinase kinase 6 (Homo sapiens) (UniProt P52564); experiment: Inhibition of MAP2K6 in human SKCO1 cells at 1 uM after 4 hrs using biotin labeled DVKPSNVLINALGQVK probe by mass-spectrometric analysis relative to control; type: cell-based
T1 sequence (whole entry): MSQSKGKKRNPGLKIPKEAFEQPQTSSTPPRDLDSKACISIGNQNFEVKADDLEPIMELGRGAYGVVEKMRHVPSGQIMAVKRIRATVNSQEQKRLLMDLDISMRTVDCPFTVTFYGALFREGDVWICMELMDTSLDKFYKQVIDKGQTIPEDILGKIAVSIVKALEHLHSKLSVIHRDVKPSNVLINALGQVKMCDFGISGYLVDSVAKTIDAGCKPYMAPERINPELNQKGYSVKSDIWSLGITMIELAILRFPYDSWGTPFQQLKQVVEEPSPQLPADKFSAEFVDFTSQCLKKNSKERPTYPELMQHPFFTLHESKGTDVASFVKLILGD

[2] = Increase in secretion of basic-FGF in poly(I:C) activated RA patient-derived synovial fibroblasts at 0.6 to 3 uM preincubated for 3 hrs followed by poly(I:C) stimulation measured after 18 hrs by sandwich immunoassay; conditions: human
Outline: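 Primary human RA synovial fibroblasts (donor RA2159) seeded at 1000 viable cells/well, grown ~24 h at 37 °C/5% CO2, then starved overnight in basal medium and for a further ~4 h in basal medium with 0.1% BSA. Inhibitor or DMSO given 3 h before stimulation. Supernatants from two adjacent wells pooled as one replicate, biological duplicate. Luminex multiplex panels (48 analytes), diluted 1:3. Mock-supernatant background and spiked-ligand cross-reactivity controls included.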

[3] = biological target: Glycogen synthase kinase-3 beta (Homo sapiens) (UniProt P49841); experiment: Binding affinity to GSK3B in human NCI-H358 cells at 1 uM by mass spectrometry based pull down assay; type: cell-based
[4] = biological target: Small COPII coat GTPase SAR1A (Homo sapiens) (UniProt Q9NR31); experiment: Binding affinity to SAR1A in human NCI-H23 cells at 1 uM by mass spectrometry based pull down assay; type: cell-based
[5] = biological target: Heterogeneous nuclear ribonucleoprotein Q (Homo sapiens) (UniProt O60506); experiment: Binding affinity to SYNCRIP in human NCI-H358 cells at 1 uM by mass spectrometry based pull down assay; type: cell-based
[6] = biological target: Peroxiredoxin-4 (Homo sapiens) (UniProt Q13162); experiment: Binding affinity to PRDX4 in human NCI-H23 cells at 1 uM by mass spectrometry based pull down assay; type: cell-based
Chain of Peroxiredoxin-4 (Homo sapiens) (Q13162 whole entry): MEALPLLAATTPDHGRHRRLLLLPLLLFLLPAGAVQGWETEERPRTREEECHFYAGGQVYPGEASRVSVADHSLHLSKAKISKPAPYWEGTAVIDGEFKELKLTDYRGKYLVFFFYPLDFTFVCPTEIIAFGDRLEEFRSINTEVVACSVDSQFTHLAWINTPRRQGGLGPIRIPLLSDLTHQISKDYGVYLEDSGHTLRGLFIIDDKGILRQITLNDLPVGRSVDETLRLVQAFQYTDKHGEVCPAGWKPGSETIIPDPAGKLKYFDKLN

[7] = biological target: Membrane-associated progesterone receptor component 1 (Homo sapiens) (UniProt O00264); experiment: Binding affinity to PGRMC1 in human NCI-H358 cells at 1 uM by mass spectrometry based pull down assay; type: cell-based
[8] = biological target: Vesicle-trafficking protein SEC22b (Homo sapiens) (UniProt O75396); experiment: Binding affinity to SEC22B in human NCI-H358 cells at 1 uM by mass spectrometry based pull down assay; type: cell-based
[9] = biological target: DNA mismatch repair protein Msh2 (Homo sapiens) (UniProt P43246); experiment: Binding affinity to MSH2 in human NCI-H23 cells at 1 uM by mass spectrometry based pull down assay; type: cell-based
Chain of DNA mismatch repair protein Msh2 (Homo sapiens) (P43246 whole entry): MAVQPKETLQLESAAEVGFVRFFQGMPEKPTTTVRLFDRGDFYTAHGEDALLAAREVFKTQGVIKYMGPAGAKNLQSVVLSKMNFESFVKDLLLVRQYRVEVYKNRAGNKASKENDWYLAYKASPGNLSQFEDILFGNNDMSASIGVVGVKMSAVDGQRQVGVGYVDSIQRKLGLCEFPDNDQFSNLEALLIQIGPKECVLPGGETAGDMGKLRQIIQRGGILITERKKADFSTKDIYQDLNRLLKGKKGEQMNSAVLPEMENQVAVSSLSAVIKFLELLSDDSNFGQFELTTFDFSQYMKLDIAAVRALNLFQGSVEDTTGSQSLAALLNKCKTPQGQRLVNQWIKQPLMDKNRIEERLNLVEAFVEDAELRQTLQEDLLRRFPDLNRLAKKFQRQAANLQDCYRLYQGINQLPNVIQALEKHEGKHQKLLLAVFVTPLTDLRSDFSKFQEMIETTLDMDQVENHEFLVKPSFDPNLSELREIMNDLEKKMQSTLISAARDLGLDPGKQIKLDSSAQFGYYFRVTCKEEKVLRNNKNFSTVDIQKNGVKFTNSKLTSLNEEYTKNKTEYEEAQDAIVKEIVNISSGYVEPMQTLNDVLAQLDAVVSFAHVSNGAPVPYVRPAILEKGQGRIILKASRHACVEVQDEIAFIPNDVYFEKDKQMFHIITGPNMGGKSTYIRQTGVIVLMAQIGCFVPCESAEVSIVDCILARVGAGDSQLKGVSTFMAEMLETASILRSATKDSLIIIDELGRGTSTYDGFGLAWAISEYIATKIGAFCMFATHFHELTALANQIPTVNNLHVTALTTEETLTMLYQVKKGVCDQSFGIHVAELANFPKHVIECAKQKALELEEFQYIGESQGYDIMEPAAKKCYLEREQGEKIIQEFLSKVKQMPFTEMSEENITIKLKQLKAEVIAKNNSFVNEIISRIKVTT

[10] = biological target: Mitogen-activated protein kinase 1 (Homo sapiens) (UniProt P28482); experiment: Binding affinity to MAPK1 in human NCI-H358 cells at 1 uM by mass spectrometry based pull down assay; type: cell-based
Chain of Mitogen-activated protein kinase 1 (Homo sapiens) (P28482 whole entry): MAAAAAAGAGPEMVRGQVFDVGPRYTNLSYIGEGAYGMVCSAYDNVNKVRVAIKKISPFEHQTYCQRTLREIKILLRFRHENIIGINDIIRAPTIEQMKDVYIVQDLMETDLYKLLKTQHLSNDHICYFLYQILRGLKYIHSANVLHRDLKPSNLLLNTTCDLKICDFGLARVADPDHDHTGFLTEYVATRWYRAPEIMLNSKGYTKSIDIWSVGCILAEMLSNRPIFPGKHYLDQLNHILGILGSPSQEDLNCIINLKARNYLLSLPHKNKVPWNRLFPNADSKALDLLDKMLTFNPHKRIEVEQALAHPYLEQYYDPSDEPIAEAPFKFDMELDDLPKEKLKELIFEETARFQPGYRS

[11] = biological target: Importin-5 (Homo sapiens) (UniProt O00410); experiment: Binding affinity to IPO5 in human NCI-H23 cells at 1 uM by mass spectrometry based pull down assay; type: cell-based
Chain of Importin-5 (Homo sapiens) (O00410 whole entry): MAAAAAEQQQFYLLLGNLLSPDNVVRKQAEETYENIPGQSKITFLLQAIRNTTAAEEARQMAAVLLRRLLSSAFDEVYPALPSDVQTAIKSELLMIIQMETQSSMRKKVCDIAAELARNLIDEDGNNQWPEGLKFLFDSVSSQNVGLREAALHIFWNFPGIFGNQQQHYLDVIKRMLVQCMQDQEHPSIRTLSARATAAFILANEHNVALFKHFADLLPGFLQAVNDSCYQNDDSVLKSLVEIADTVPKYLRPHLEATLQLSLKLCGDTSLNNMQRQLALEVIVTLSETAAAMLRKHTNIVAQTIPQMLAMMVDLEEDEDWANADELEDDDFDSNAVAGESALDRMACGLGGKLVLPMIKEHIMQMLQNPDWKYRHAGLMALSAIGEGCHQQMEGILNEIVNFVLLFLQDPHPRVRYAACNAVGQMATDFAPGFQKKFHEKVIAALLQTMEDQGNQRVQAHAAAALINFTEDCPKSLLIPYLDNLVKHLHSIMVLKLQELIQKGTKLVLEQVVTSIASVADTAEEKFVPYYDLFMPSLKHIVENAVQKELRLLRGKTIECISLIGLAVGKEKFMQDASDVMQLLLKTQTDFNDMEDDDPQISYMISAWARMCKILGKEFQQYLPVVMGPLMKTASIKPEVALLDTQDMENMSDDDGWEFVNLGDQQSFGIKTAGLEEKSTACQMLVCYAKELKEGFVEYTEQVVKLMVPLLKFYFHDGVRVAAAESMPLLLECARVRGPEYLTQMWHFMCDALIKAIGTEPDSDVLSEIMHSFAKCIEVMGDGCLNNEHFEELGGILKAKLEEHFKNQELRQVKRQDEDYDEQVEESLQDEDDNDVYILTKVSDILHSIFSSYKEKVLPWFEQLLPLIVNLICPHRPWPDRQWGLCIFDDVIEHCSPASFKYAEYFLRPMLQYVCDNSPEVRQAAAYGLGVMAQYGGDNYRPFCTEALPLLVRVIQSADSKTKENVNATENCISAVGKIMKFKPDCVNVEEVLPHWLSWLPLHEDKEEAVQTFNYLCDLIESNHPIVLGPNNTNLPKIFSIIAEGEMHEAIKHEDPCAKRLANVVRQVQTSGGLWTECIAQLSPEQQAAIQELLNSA

[12] = biological target: Importin subunit beta-1 (Homo sapiens) (UniProt Q14974); experiment: Binding affinity to KPNB1 in human NCI-H358 cells at 1 uM by mass spectrometry based pull down assay; type: cell-based
Chain of Importin subunit beta-1 (Homo sapiens) (Q14974 whole entry): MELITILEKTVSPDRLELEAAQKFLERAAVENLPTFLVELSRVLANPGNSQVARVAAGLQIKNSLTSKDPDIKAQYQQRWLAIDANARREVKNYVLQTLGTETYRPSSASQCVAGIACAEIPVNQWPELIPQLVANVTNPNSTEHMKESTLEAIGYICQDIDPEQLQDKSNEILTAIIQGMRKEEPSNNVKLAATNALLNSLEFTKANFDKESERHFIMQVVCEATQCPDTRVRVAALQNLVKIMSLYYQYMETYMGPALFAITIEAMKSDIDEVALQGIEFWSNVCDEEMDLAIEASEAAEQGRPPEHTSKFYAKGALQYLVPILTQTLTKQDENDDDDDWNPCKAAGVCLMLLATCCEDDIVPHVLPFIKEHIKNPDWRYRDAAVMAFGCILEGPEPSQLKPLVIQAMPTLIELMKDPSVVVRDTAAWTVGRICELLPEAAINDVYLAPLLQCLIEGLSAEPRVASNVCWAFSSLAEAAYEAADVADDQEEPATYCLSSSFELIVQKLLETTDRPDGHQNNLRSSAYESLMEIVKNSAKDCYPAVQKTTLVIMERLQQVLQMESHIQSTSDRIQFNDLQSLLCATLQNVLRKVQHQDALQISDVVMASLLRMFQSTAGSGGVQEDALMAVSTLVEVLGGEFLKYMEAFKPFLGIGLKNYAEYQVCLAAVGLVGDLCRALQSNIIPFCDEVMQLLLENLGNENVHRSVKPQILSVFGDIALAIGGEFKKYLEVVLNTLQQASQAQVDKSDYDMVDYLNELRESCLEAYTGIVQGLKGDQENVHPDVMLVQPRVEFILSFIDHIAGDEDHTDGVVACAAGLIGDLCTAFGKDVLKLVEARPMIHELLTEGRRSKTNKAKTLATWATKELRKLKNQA

[13] = biological target: ADP-ribosylation factor 5 (Homo sapiens) (UniProt P84085); experiment: Binding affinity to ARF5 in human NCI-H358 cells at 1 uM by mass spectrometry based pull down assay; type: cell-based
[14] = biological target: Quinone oxidoreductase (Homo sapiens) (UniProt Q08257); experiment: Binding affinity to CRYZ in human NCI-H358 cells at 1 uM by mass spectrometry based pull down assay; type: cell-based
Chain of Quinone oxidoreductase (Homo sapiens) (Q08257 whole entry): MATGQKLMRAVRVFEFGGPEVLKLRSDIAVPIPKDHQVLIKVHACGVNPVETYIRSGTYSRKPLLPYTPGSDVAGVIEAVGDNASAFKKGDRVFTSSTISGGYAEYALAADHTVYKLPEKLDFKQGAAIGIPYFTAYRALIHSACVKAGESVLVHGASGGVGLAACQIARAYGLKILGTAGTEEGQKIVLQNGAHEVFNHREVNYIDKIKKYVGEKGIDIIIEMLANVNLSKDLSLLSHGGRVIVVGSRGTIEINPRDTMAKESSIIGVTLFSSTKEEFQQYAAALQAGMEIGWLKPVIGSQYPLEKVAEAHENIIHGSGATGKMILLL

[15] = biological target: Kelch-like ECH-associated protein 1 (Homo sapiens) (UniProt Q14145); experiment: Binding affinity to KEAP1 in human NCI-H358 cells at 1 uM by mass spectrometry based pull down assay; type: cell-based
[16] = biological target: T1, Dual specificity mitogen-activated protein kinase kinase 6 (Homo sapiens); experiment: Binding affinity to MAP2K6 in human NCI-H23 cells at 1 uM by mass spectrometry based pull down assay; type: cell-based
[17] = biological target: Thioredoxin-related transmembrane protein 1 (Homo sapiens) (UniProt Q9H3N1); experiment: Binding affinity to TMX1 in human NCI-H23 cells at 1 uM by mass spectrometry based pull down assay; type: cell-based
Chain of Thioredoxin-related transmembrane protein 1 (Homo sapiens) (Q9H3N1 whole entry): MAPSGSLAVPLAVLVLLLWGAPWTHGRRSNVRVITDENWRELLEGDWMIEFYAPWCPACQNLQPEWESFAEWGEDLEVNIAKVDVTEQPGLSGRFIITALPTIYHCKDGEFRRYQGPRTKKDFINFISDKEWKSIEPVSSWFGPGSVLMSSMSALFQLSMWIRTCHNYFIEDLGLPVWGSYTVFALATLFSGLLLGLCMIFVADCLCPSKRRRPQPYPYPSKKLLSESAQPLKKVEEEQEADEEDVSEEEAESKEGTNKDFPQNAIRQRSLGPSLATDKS

[18] = biological target: Mitogen-activated protein kinase kinase kinase 20 (Homo sapiens) (UniProt Q9NYL2); experiment: Binding affinity to ZAK in human NCI-H358 cells at 1 uM by mass spectrometry based pull down assay; type: cell-based
[19] = biological target: Nuclear receptor-binding factor 2 (Homo sapiens) (UniProt Q96F24); experiment: Binding affinity to NRBF2 in human NCI-H23 cells at 1 uM by mass spectrometry based pull down assay; type: cell-based
[20] = biological target: Aurora kinase B (Homo sapiens) (UniProt Q96GD4); experiment: Binding affinity to AURKB in human NCI-H23 cells at 1 uM by mass spectrometry based pull down assay; type: cell-based
Chain of Aurora kinase B (Homo sapiens) (Q96GD4 whole entry): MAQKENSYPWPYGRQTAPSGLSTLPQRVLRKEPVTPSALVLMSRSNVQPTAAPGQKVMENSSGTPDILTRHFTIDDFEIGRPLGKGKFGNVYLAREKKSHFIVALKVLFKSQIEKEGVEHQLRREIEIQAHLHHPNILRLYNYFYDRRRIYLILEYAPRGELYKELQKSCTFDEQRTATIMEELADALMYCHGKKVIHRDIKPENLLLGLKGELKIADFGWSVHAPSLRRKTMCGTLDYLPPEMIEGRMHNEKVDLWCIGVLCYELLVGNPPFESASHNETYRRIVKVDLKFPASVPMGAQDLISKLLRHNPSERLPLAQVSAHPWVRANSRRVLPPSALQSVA

[21] = biological target: Aldehyde dehydrogenase family 3 member A2 (Homo sapiens) (UniProt P51648); experiment: Binding affinity to ALDH3A2 in human NCI-H23 cells at 1 uM by mass spectrometry based pull down assay; type: cell-based
Chain of Aldehyde dehydrogenase family 3 member A2 (Homo sapiens) (P51648 whole entry): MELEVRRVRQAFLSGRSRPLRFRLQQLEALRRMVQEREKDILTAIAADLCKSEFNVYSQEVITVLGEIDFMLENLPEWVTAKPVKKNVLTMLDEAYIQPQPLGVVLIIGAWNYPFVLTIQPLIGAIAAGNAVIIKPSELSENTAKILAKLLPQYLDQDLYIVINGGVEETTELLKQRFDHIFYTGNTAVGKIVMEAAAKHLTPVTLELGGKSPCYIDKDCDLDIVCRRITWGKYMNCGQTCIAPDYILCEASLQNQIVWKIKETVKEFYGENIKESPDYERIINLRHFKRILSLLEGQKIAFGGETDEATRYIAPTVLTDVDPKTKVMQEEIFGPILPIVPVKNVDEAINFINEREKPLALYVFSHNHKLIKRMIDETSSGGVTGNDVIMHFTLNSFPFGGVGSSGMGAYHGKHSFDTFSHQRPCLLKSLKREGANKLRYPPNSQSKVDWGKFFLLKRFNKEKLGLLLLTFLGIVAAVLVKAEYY

[22] = biological target: Protein phosphatase 1G (Homo sapiens) (UniProt O15355); experiment: Binding affinity to PPM1G in human NCI-H23 cells at 1 uM by mass spectrometry based pull down assay; type: cell-based
[23] = biological target: Protein disulfide-isomerase A4 (Homo sapiens) (UniProt P13667); experiment: Binding affinity to PDIA4 in human NCI-H23 cells at 1 uM by mass spectrometry based pull down assay; type: cell-based
[24] = biological target: Caprin-1 (Homo sapiens) (UniProt Q14444); experiment: Binding affinity to CAPRIN1 in human NCI-H358 cells at 1 uM by mass spectrometry based pull down assay; type: cell-based
[25] = biological target: Actin-related protein 2/3 complex subunit 5 (Homo sapiens) (UniProt O15511); experiment: Binding affinity to ARPC5 in human NCI-H23 cells at 1 uM by mass spectrometry based pull down assay; type: cell-based
[26] = biological target: Tight junction protein 1 (Homo sapiens) (UniProt Q07157); experiment: Binding affinity to TJP1 in human NCI-H358 cells at 1 uM by mass spectrometry based pull down assay; type: cell-based
[27] = biological target: MAP/microtubule affinity-regulating kinase 3 (Homo sapiens) (UniProt P27448); experiment: Inhibition of MARK3 in human SKCO1 cells at 1 uM after 4 hrs using biotin labeled EVAIKIIDKTQLNPTSLQK probe by mass-spectrometric analysis relative to control; type: cell-based
[28] = biological target: Cyclin-dependent kinase 20 / CCRK (Homo sapiens) (UniProt Q8IZL9); experiment: Inhibition of CCRK in human SKCO1 cells at 1 uM after 4 hrs using biotin labeled DLKPANLLISASGQLK probe by mass-spectrometric analysis relative to control

Structure (SMILES): COc1cc(O)c2c(c1)/C=C/C[C@H](O)[C@H](O)C(=O)/C=C\C[C@H](C)OC2=O
- inhibition [1]: 54.2%
- Activity [2]: Non-Toxic

- Activity [3]: Active
- Activity [4]: Active
- Activity [5]: Active
- Activity [6]: Active
- Activity [7]: Active
- Activity [8]: Active
- Activity [9]: Active
- Activity [10]: Active
- Activity [11]: Active
- Activity [12]: Active
- Activity [13]: Active
- Activity [14]: Active
- Activity [15]: Active
- Activity [16]: Active
- Activity [17]: Active
- Activity [18]: Active
- Activity [19]: Active
- Activity [20]: Active
- Activity [21]: Active
- Activity [22]: Active
- Activity [23]: Active
- Activity [24]: Active
- Activity [25]: Active
- Activity [26]: Active
Structure (SMILES): C=CC(=O)Nc1ccccc1Nc1nc(Nc2ccc(N3CCN(CCOCCOCCOCCNC(=O)CCCC[C@@H]4SC[C@@H]5NC(=O)N[C@@H]54)CC3)cc2)ncc1Cl

Structure (SMILES): C=CC(=O)Nc1ccccc1Nc1nc(Nc2ccc(N3CCN(C)CC3)cc2)ncc1Cl
- inhibition [27]: 8.6%

Structure (SMILES): C=CC(=O)Nc1ccccc1Oc1nc(Nc2cnn(CCOC)c2)ncc1Cl
- inhibition [28]: -9%
